Data reported in ChEMBL document CHEMBL5506013, “Mitochondria-Selective Dicationic Small-Molecule Ligand Targeting G-Quadruplex Structures for Human Colorectal Cancer Therapy” (J Med Chem, 2024).
Calls of active or inactive are those of the source. The calls are words filed in the database; no cut-off is given here.

Experiments:
DNA [1] = test: Binding affinity to HP19 DNA (non-G4 DNA) (unknown origin) assessed as change in melting temperature at 5 uM by circular dichroism spectroscopic analysis; type: nucleic-acid assay
[2] = Drug localization in mitochondria of human HCT-116 cells at upto 4 uM incubated for 1 hrs by mito-tracker deep red staining based live cell imaging analysis; type: ADME; settings: hct-116, 1 h
[3] = Toxicity in BALB/c nude mouse assessed as change in white blood cell count at 5 mg/kg, iv administered every two days for 16 days; type: organism-based; settings: in vivo, 384 h, time 16 day
In short: (§1)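 HCT116 xenograft-bearing male Balb/c nude mice (6/group) dosed iv at 5 mg/kg every two days or with PBS. Whole blood collected at sacrifice on day 16 for hematology parameters.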

[4] = Drug localization in human HCT-116 cells by measuring red foci at 4 uM incubated for 1 hr in presence of DMOG by hoechst33342 staining based analysis; type: ADME, cell-based; settings: hct-116, 1 h
In short: (§2)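 Pretreatment of live HCT116 cells: FCCP 1 uM for 20 min, cyclosporin A 1 uM for 24 h, DMOG 100 uM for 24 h, or MitoPDS at several concentrations for 3 h (applied after dye loading). Cells loaded with ligand 4 uM (excitation 488 nm) for 1 h and Hoechst33342 1 uM for 30 min. Red foci counted by confocal imaging in 100 cells. Mean ± SEM, t test.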

[5] = Toxicity in BALB/c nude mouse assessed as effect on spleen at 5 mg/kg, iv measured after 16 hrs post injection by H and E staining based analysis; type: organism-based; settings: in vivo
[6] = Drug localization in human HCT-116 cells by measuring red foci at 4 uM incubated for 1 hr in presence of FCCP by hoechst33342 staining based analysis; type: ADME, cell-based; settings: hct-116, 1 h; in short: as §2
HCT-116 [7] = test: Downregulation of ND4 mRNA level in human HCT-116 cells at 0 to 4 uM measured after 48 hrs by qRT-PCR analysis; type: functional, cell-based; settings: dose 0-4 µM
Quadruplex DNA [8] = test: Binding affinity to mito 0.5-15 G4 DNA (unknown origin) assessed as dissociation constant measured upto 150 secs by isothermal titration calorimetry assay; type: nucleic-acid assay
HCT-116 [9] = test: Downregulation of lamin B1 level in human HCT-116 cells measured after 72 hrs by immunofluorescence analysis; type: functional, cell-based; settings: dose <= 4.0 µM
In short: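 HCT116 cells treated with ligand at 0-4 uM for 72 h. Lamin B1 and Ki67 imaged by immunofluorescence (excitation 635 nm), or lamin B1 probed on Western blot with β-actin as loading control.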

[10] = Toxicity in BALB/c nude mouse assessed as change in hemoglobin level at 5 mg/kg, iv administered every two days for 16 days; type: organism-based; settings: in vivo, 384 h, time 16 day; in short: as §1
HCT-116 [11] = test: Downregulation of COX2 protein level in human HCT-116 cells at upto 4 uM incubated for 48 hrs by Western blot analysis; type: functional, cell-based
Quadruplex DNA [12] = test: Binding affinity to mito 29 G4 DNA (unknown origin) assessed as dissociation constant measured upto 150 secs by isothermal titration calorimetry assay; type: nucleic-acid assay; settings: time <= 150.0 sec
HCT-116 [13] = test: Induction of DNA damage in human HCT-116 assessed as increase in tail length at upto 4 uM incubated for 72 hrs by comet assay; type: functional, cell-based
In short: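 HCT116 cells exposed to ligand at 0-4 uM for 72 h. DNA damage assessed by comet assay with DAPI staining (excitation 405 nm), imaged at 200x, tail length measured.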

[14] = Antiproliferative activity against human BJ cells measured after 48 hrs by MTT assay; type: toxicity, cell-based; settings: BJ cells
In short: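 Cells exposed to the ligands for 48 h. Viability was read by MTT, and the IC50 was derived from the response.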

Quadruplex DNA [15] = test: Binding affinity to Mut 55 G4 DNA (unknown origin) assessed as increase in fluorescence intensity by fluorescence spectrophotometric analysis; type: nucleic-acid assay
In short: (§3)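 Oligonucleotides were pre-annealed at 95 °C for 10 min, then cooled slowly. Ligand (5 uM) was mixed with 20 uM DNA in buffer. Emission was collected over 550–800 nm, and enhancement was taken at 650 nm as F/F0.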

[16] = Drug localization in lysosome of living human HCT-116 cells assessed as colocalization at 4 uM incubated for 1 hr by lyso-tracker blue staining based analysis; type: ADME, subcellular; settings: hct-116, 1 h
Quadruplex DNA [17] = test: Binding affinity to mito 55 G4 DNA (unknown origin) assessed as dissociation constant measured upto 450 secs by surface plasmon resonance assay; type: nucleic-acid assay
In short: (§4)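 Surface plasmon resonance in buffer at 25 °C. Four G4-mtDNAs (Mito 78, Mito 55, Mito 29, Mito 0.5-16) and the hairpin HP19 served as substrates. Kd was derived from the sensorgrams.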

[18] = Drug localization in human HCT-116 cells transfected with Cy5-mito 78 G4 DNA at 4 uM incubated for 1 hr by hoechst33342 staining based analysis; type: ADME, cell-based; settings: hct-116, 1 h
In short: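 HCT116 cells transfected with Cy5-coupled mtDNA for 24 h, then given ligand 4 uM for 1 h and Hoechst33342 1 uM for 30 min. Single-plane confocal imaging of living cells, ligand excited at 488 nm, Cy5 at 635 nm. Colocalization expressed as r.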

HCT-116 [19] = test: Antitumor activity against human HCT-116 cells xenografted in Balb/c nude mouse model assessed as reduction in tumor weight at 5 mg/kg, iv administered every two days for 16 days relative to control; type: functional; parameters: scale not given: the % may be the effect or the level left; settings: time 16 day
In short: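 Male Balb/c nude mice carrying HCT116 xenografts, 6 per group. Dosing was intravenous every two days at 5 mg/kg, with a PBS-injected control group. Body weight and tumour growth were tracked. Tumours were excised and weighed after 16 days.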

HCT-116 [20] = test: Induction of DNA damage in human HCT-116 assessed as increase in gammaH2AX level at upto 4 uM incubated for 72 hrs by Western blot analysis; type: functional, cell-based
In short: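 HCT116 cells treated with ligand at 0-4 uM for 72 h. Lysates immunoblotted for Lamin B1, p53, p21, p16, gamma-H2A.x, caspase-3 and cleaved caspase-3, with beta-actin as loading control.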

DNA [21] = test: Binding affinity to HP19 DNA (non-G4 DNA) (unknown origin) assessed as dissociation constant measured upto 450 secs by surface plasmon resonance assay; type: nucleic-acid assay; in short: as §4
HCT-116 [22] = test: Induction of ROS production in human HCT-116 cells assessed as upregulation of ROS level measured after 48 hrs by mito-sox staining based analysis; type: functional, cell-based; settings: dose <= 4.0 µM
Quadruplex DNA [23] = test: Binding affinity to mito 78 G4 DNA (unknown origin) assessed as dissociation constant measured upto 450 secs by surface plasmon resonance assay; type: nucleic-acid assay
HCT-116 [24] = test: Induction of morphological changes in human HCT-116 cells at 4 uM by microscopy based analysis; type: functional, cell-based
In short: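 HCT116 and HFF1 cells treated with ligand at 4 uM alongside untreated controls. Morphology examined by microscopy at 100x.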

Quadruplex DNA [25] = test: Binding affinity to mito 29 G4 DNA (unknown origin) assessed as increase in fluorescence intensity by fluorescence spectrophotometric analysis; type: nucleic-acid assay; in short: as §3

Which results are given for `C(=C\c1ccc2ccccc2[n+]1CCCCCCCC[n+]1c(/C=C/c2ccc(N3CCCCC3)cc2)ccc2ccccc21)/c1ccc(N2CCCCC2)cc1.[I-].[I-]`?
ΔTm (DNA [1]): 0.5 °C; Drug uptake [2]: Active; Activity [3]: Non-Toxic; Drug uptake [4]: Not Active; Activity [5]: Non-Toxic; Drug uptake [6]: Not Active; Activity (HCT-116 [7]): Active; Kd (Quadruplex DNA [8]): 60 nM; Activity (HCT-116 [9]): Dose-Dependent Effect; Activity [10]: Non-Toxic; Activity (HCT-116 [11]): Active; Activity (Quadruplex DNA [12]): inactive; Activity (HCT-116 [13]): Active; IC50 at 48 h [14]: > 40000 nM; Activity (Quadruplex DNA [15]): inactive; Drug uptake [16]: Not Active; Kd (Quadruplex DNA [17]): 170 nM; Drug uptake [18]: Active; Activity (HCT-116 [19]): 70%; Activity (HCT-116 [20]): Active; Kd (DNA [21]): > 2000 nM; Activity (HCT-116 [22]): Dose-Dependent Effect; Kd (Quadruplex DNA [23]): 40 nM; Activity (HCT-116 [24]): Active; Activity (Quadruplex DNA [25]): Active
